This is a sample that favours compounds with a hit; in the whole collection about 1.9% have one here.
Tb hexokinase: Trypanosoma brucei hexokinase 1 inhibitors, primary screen, biochemical, G6PDH-coupled NADH absorbance, MLSCN library. hexokinase 1 [Trypanosoma brucei]. recombinant TbHK1, G6PDH-coupled NADH A340. inhibition, % at 10 µM. 0.11% of 220,000 active. AID 1430, 2008;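 active = inhibition of 50% or more in the single-dose primary screen; inactive = inhibition below 50%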
bCat nuc transl: modulators of beta-catenin nuclear translocation, primary screen, imaging, HeLa cells, immunofluorescence, high-content; nuclear translocation activity, % at 5 µM; AID 1665, 2009; 0.3% of 190,000 active;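 active = nuclear translocation activity above 50% at 5 µM, with a well cell count of 50 or more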;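 also: per-cell ratio of nuclear to cytoplasmic median beta-catenin stain intensity; plate controls were DMSO negative control for no effect and GSK-3 inhibitor IX positive control for full effect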
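Technique: fluorescence imaging of beta-catenin antibody stain plus DAPI / Material: human HeLa cell line / Incubation: compound treatment 24 h, 37°C, 5% CO2 / Read-out basis: % activation of per-cell nuclear versus cytoplasmic median beta-catenin signal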
Ins promoter up: insulin promoter activators in MIN6 cells, imaging, high-content screening, mouse beta cells; MIN6 insulin promoter-GFP reporter; stronger effect = higher value; z-score at 5 µM; 0.3% of 190,000 active; AID 1625, 2009;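 active = z-score above 3 at 5 µM with at least 500 cells counted in the well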
Autophagy HCS: autophagy modulators in MEF cells, primary screen, imaging, high-content, MEF GFP-LC3; 0.98% of 190,000 active; calls only at 10 µM (by protocol); MEF GFP-LC3 puncta imaging; test concentration mostly 10 µM;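 active = percentage of spot-positive cells more than 3 SD above its plate mean, without a fluorescence outlier flag or 80% toxicity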;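 also: spot-positive cell cutoff set from DMSO-treated cells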
MT stabilizer: microtubule stabilizers in HeLa cells, primary screen, imaging, high-content imaging | HeLa tubulin immunostaining HCS, 24 h; share of cells brighter than vehicle mean+2SD | % tubulin-high responders, % at 10 µM | 0.83% of 200,000 active;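 active = plate Z-score above 3 for both tubulin-high and condensed-nucleus cell shares, with cell loss under 80%, at 10 µM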;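 also: anti alpha tubulin signal scored within the nucleus-defined area of each cell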
An asterisk follows results filed as active; i = inactive; ? = inconclusive; · = not tested or not shown; + = active, no number.

SMILES	Tb hexokinase	bCat nuc transl	Ins promoter up	Autophagy HCS	MT stabilizer
N#C/C(=C\c1ccc(/C=C(/C#N)c2nn(CCO)c(N)c2C#N)cc1)c1nn(CCO)c(N)c1C#N	-10	3	·	+	7
O=C(c1cc(-c2cccs2)nc2ccccc12)N1CCN(S(=O)(=O)c2ccccc2)CC1	-29	-7	0.01	i	3
COc1ccccc1C(C)NC(=O)c1ccc(C)o1 (configuration not stated)	-2	·	·	i	44*
CCOC(=O)CSC1=C(C#N)C(c2ccc3c(c2)OCO3)CC(=O)N1 (configuration not stated)	-3	-1	-0.35	i	49*
CCCCCC1=NN2C(=O)CC(=O)N=C2S1	-4	1	0.06	·	·
CCN(C(=O)COc1cccc2cccnc12)C1CCS(=O)(=O)C1 (configuration not stated)	-2	0	-0.21	i	3
Cc1ncn(-c2ccc(C(=O)Oc3ccccc3)cn2)n1	-4	0	-0.97	i	2
O=C(CSc1nncs1)Nc1ccc(Cl)cn1	-5	0	0.02	i	4
CCN1CCC2(CC1)Oc1c(OC)cccc1C1CC(c3cccnc3)=NN12 (configuration not stated)	-5	0	·	·	·
C=CCN1C(=O)/C(=C/c2ccc(OC(C)=O)c(OCC)c2[N+](=O)[O-])SC1=S	-5	4	0.78	i	3
Cc1cc(C)cc(N(C(C)C(=O)NCc2ccc3c(c2)OCO3)S(C)(=O)=O)c1 (configuration not stated)	-4	-5	0.24	i	1
Cc1cc(C(C)(C)C)cc(C)c1S(=O)(=O)N1CC(=O)Nc2ccccc21	8	2	0.91	·	·
O=C(CSc1nncs1)NC(=O)NC1CCCC1	-3	2	-1	i	2
CCOc1ccccc1NC(=O)N1C2CCCC1CC(NC(=O)C1CC1)C2 (configuration not stated)	5	-1	0.05	+	3
COc1cc(NC(=O)Cn2ncc(Cl)c(Cl)c2=O)c(C)cc1[N+](=O)[O-]	-10	6	?	+	14
O=Cc1c(N2CCN(c3ccccc3)CC2)nc2ccccn2c1=O	-13	-2	-0.13	+	5
COc1cc(C2CC(=O)c3cnc(N4CCN(Cc5ccccc5)CC4)nc3C2)cc(OC)c1OC (configuration not stated)	-16	83*	-0.23	i	43*
COc1cc(/C=C2\C(C)=C(C#N)c3nc(N)c(C#N)c(C)c32)ccc1OCC(=O)O	-20	1	-0.76	·	·
CN(C)CCCNc1ncc(C(F)(F)F)cc1Cl	-2	-4	-0.1	i	14*
O=c1c(C(c2ccc(F)cc2)c2c(O)nc3n(c2=O)CCS3)c(O)nc2n1CCS2	-5	-1	0.58	·	·
CC(=O)NC1=C(C#N)C(c2ccccc2)c2c(ccc3ccccc23)O1 (configuration not stated)	-9	58*	·	i	43*
COc1ccc(Cn2c(=O)[nH]c3cc(C(=O)NC4CCCC4)ccc3c2=O)cc1	8	-3	·	+	4
O=C(O)CNC(=S)N(Cc1ccccc1)Cc1cccnc1	-11	-2	0.31	+	3
CC(=O)C1=C(C)NC(SCC(=O)c2ccc(C)cc2)=C(C#N)C1c1ccco1 (configuration not stated)	-6	5	0.5	+	3
Cc1ccc2oc(-c3cccc(NC(=S)NC(=O)/C=C/c4ccco4)c3)nc2c1	-31	11	-0.08	i	37*
SMILES	Tb hexokinase	bCat nuc transl	Ins promoter up	Autophagy HCS	MT stabilizer
COc1ccc(S(=O)(=O)Nc2cc3c(cc2C(C)=O)OCO3)cc1	-9	1	-1.4	i	42*
Cc1nc(CN(C)C(=O)c2ccccc2OC2CCN(S(C)(=O)=O)CC2)cs1	-2	-2	-0.16	+	2
O=C(COC(=O)/C=C/c1cccs1)Nc1cccc(S(=O)(=O)N2CCCC2)c1	-1	-1	-1.4	i	3
Oc1ccc(Nc2nc(N3CCCC3)c3ccccc3n2)cc1	-4	1	?	+	5
COc1ccc(-n2c(O)c(C=Nc3ccccc3)c3ccccc3c2=O)cc1	1	·	-0.6	+	2
O=C(C1=C[C@@H](c2csc3ccccc23)C[C@@H](OCc2ccc(CO)cc2)O1)N1CCN(Cc2ccc3c(c2)OCO3)CC1	-10	49	0.15	i	22*
Cc1c(NS(=O)(=O)c2ccccc2)c(=O)n(-c2ccccc2)n1C	3	-6	0.06	i	1
CCN1CCCC1CNC(=O)c1cc2c(-c3ccc(Cl)cc3)nn(C)c2s1 (configuration not stated)	-7	·	-1.9	+	4
Cc1cc(NC(=O)NN2CCOCC2)nn1-c1c(Cl)cc(Cl)cc1Cl	-9	-4	·	·	·
Cn1c(-c2cccs2)[n+](C)c2ccccc21	8	-3	-0.47	i	2
c1ccc(-c2nnc3sc(-c4csc5c4CCCC5)nn23)cc1	3	0	-0.55	i	21*
CN(C)c1ccc(C(=O)c2ccc(N(C)C)c(N)c2)cc1N	-20	5	-0.77	i	23*
CCN(CC(=O)NC1CCS(=O)(=O)C1)c1ccc(S(C)(=O)=O)cc1[N+](=O)[O-] (configuration not stated)	-4	1	1.2	+	3
N#Cc1ccc(CSc2nnc(Cc3cccs3)n2Cc2ccco2)cc1	2	·	·	+	4
CCOC(=O)C1CCN(S(=O)(=O)c2ccc(OC)c(Cl)c2)CC1	-1	0	-0.2	i	2
O=C(Nc1ccc2c(c1)OCO2)c1ccc(NC2CC2)c([N+](=O)[O-])c1	-1	8	-1	i	28*
Nc1nc(SCC(=O)Nc2ccc(OCc3ccccc3)cc2)n[nH]1	2	1	0.18	·	·
Cc1nc2ccccc2c(=O)n1/N=C/c1cn[nH]c1-c1ccccc1	-14	0	-0.01	·	·
CCN(CC)S(=O)(=O)c1ccc(N2CCCCC2)c(NC(=O)/C(C#N)=C/c2ccc(OC)cc2)c1	-16	-3	0.07	i	4
O=C(COC(=O)c1cc(-c2cccc(Br)c2)nc2ccccc12)NCC1CCCO1 (configuration not stated)	-4	2	0.05	i	4
Cc1cc(C2C(C#N)=C(N)Oc3n[nH]c(C)c32)c(C)s1 (configuration not stated)	0	0	3.4*	i	4
COc1ccc(CCNC(=O)c2cc(-c3ccccc3OC)on2)cc1OC	-2	-1	-1	i	2
Cc1nc2ncccn2c1-c1csc(Nc2ccccc2)n1	-9	5	-0.14	i	19*
COc1cc(SC#N)ccc1N=Cc1c(C)[nH]n(-c2ccc(C)c(C)c2)c1=O	-20	-3	0.27	i	3
COc1cc(C(=O)Nc2ccc(Br)cc2C(=O)c2cc(OC)c(OC)c(OC)c2)cc(OC)c1OC	-15	4	-0.63	i	34*

Assay outcomes from PubChem BioAssay.
